Data on 34 molecules can be found in ChEMBL document CHEMBL1153467, “Synthesis and biological evaluation of imidazole derivatives as novel NOP/ORL1 receptor antagonists: exploration and optimization of alternative pyrazole structure” (Bioorg Med Chem Lett, 2009).

One series relates to MDR1 (human). The series can be described thus: Apparent permeability across pig L-MDR1 cells overexpressing human MDR1. The series is classed as ADME, cell-based, Sus scrofa. As to conditions: LLC-PK1. Summed up: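 P-gp transporter efflux assay: apparent permeability (Papp) reported in 10⁻⁶ cm/s; efflux expressed as the B–A/A–B ratio, with ratio accuracy considered compromised when Papp <10.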

In series [1] the target is T1, Nociceptin receptor (Homo sapiens, UniProt P41146). The series can be described thus: Displacement of [125I]Tyr14-nociceptin from human ORL1 receptor expressed in CHO cells. Type of series: cell-based. The procedure, abridged: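 Competition binding to human ORL1 receptors transfected into CHO cells, with [¹²⁵I][Tyr¹⁴]nociceptin as radioligand; values given as IC₅₀.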
On the technique in general: Loss of bound radioactivity is the signal in a displacement assay; it reports binding, not function.

For series [2], the target named is T1, Nociceptin receptor. The series can be described thus: Antagonist activity at human cloned ORL1 receptor expressed in CHO cells assessed as inhibition of nociceptin/orphanin FQ-stimulated [35S]GTPgammaS binding. Type of series: functional, cell-based. The procedure, abridged:
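Functional antagonism measured by stimulation of [³⁵S]GTPγS binding to membranes from CHO cells expressing ORL1, run per an earlier published protocol.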
A general note: GTPγS resists hydrolysis and so accumulates on activated G proteins.

Series [3] deals with T1, Nociceptin receptor. The series can be described thus: Displacement of [125I]Tyr14-nociceptin from human ORL1 receptor expressed in CHO cells at 1 uM. Type of series: cell-based. Summed up:
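Same radioligand displacement at human ORL1 in CHO cells ([¹²⁵I][Tyr¹⁴]nociceptin), but reported as % inhibition of binding at a single 1 μM test concentration.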

Series [4] can be described thus: Efflux ratio of permeability from basolateral to apical side over apical to basolateral side in pig L-MDR1 cells overexpressing human MDR1.
In series [5] the target is Voltage-gated inwardly rectifying potassium channel KCNH2 (Homo sapiens, UniProt Q12809). The series can be described thus: Displacement of [35S]MK499 from human ERG expressed in HEK293 cells overexpressing Ikr channel protein. Type of series: cell-based.
Series [6] in a line: Half life in rat at 1 mg/kg, iv. The series is classed as ADME, organism-based. Further details: dose 1 mg/kg, route intravenous. Conditions: in vivo.
The nature of series [7]: Oral bioavailability in rat at 3 mg/kg. The series is classed as ADME, organism-based. Conditions: in vivo.
Series [8] in a line: Metabolic stability in human liver microsomes at 1 uM after 30 mins. The series is classed as ADME, Microsome. Conditions: read-out: Stability. The procedure, abridged:
(§1)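 Parent compound at 1 μM was incubated with human or rat liver microsomes (0.25 mg protein/ml) for 30 min at 37 °C; stability was read out as % parent remaining.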
A general note: Microsomes from liver hold many membrane-bound enzymes, among them those of drug oxidation.

A short description of series [9]: Metabolic stability in rat liver microsomes at 1 uM after 30 mins. The series is classed as ADME, Microsome. As to conditions: read-out: Stability. The procedure, abridged:
as §1

The nature of series [10]: Clearance in rat at 1 mg/kg, iv. The series is classed as ADME, organism-based. Further details: dose 1 mg/kg, route intravenous. Conditions: in vivo.

T1 sequence (P41146 whole entry): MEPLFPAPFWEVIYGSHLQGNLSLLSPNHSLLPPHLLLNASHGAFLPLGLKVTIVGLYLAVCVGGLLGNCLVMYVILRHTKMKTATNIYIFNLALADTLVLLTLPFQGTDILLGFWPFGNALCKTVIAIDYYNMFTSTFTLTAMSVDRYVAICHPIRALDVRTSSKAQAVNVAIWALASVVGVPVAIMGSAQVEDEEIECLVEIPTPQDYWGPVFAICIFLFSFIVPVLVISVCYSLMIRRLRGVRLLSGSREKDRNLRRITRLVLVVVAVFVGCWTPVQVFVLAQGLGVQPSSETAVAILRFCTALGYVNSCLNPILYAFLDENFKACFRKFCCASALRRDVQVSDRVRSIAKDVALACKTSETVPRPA
Sequence of Voltage-gated inwardly rectifying potassium channel KCNH2 (Q12809 whole entry): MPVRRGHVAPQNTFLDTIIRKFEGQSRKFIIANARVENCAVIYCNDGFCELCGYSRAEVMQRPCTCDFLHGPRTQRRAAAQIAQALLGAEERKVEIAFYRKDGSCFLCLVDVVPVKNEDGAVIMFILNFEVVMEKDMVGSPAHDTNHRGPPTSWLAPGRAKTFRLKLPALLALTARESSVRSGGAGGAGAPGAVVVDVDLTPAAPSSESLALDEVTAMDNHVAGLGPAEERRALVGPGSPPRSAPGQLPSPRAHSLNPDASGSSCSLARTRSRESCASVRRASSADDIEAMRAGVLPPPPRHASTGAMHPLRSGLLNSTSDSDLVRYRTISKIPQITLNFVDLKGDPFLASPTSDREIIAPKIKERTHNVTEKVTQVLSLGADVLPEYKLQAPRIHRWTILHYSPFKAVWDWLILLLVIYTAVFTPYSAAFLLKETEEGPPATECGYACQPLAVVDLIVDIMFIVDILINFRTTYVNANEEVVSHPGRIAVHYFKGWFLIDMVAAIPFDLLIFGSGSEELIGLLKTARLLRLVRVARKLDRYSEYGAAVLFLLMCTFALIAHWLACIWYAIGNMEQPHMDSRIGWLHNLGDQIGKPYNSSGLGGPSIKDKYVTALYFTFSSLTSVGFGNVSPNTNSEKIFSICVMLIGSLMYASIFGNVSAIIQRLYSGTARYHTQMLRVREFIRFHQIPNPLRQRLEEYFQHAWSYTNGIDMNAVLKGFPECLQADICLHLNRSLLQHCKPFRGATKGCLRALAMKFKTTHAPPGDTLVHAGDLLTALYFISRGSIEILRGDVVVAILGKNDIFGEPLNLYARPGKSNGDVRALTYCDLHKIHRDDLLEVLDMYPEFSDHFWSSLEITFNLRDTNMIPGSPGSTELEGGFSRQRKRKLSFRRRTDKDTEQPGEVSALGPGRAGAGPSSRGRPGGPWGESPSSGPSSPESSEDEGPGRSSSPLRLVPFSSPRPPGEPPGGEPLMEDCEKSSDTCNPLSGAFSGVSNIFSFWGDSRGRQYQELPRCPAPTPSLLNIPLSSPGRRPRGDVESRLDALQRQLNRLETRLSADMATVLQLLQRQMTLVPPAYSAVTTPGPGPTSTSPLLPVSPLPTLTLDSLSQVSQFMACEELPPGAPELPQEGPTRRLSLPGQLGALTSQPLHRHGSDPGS

As to `COCCc1nc(CN[C@H]2CC[C@@H](F)C2)n(C(C)C)c1-c1ccc(Cl)cc1`, the Papp in the series with MDR1 (human) was 28.6 ×10⁻⁶ cm/s. For the same molecule, the IC50 on Nociceptin receptor [1] is 7.6 nM; on Nociceptin receptor [2], 5.6 nM.

`Clc1ccc(-c2c(-c3ccc(Cl)cc3Cl)nc(CNC3CCCC3)n2C2CCCC2)cc1`: the IC50 on Nociceptin receptor [1] was greater than 1000 nM. The molecule also came in with an inhibition on Nociceptin receptor [3] of 43%.

With `Clc1ccc(-c2cc(CNC3CCCC3)nn2-c2ccc(Cl)cc2Cl)cc1`, at Nociceptin receptor [1], the IC50 stood at 130 nM.

With `CC(C)(C)n1c(CNC2CCCC2)nc(-c2ccc(Cl)cc2Cl)c1-c1ccc(Cl)cc1`, the IC50 on Nociceptin receptor [1] was greater than 1000 nM. At Nociceptin receptor [3], the inhibition amounted to 26%.

Molecule `Clc1ccc(-c2sc(CNC3CCCC3)nc2-c2ccc(Cl)cc2Cl)cc1` displayed an IC50 on Nociceptin receptor [1] greater than 1000 nM. Further, the inhibition at Nociceptin receptor [3] came out at 7%.

At Nociceptin receptor [1], `Cc1nn(-c2ccccc2)c(C)c1CNC1CCCC1` showed an IC50 greater than 1000 nM. At Nociceptin receptor [3], this molecule yielded an inhibition of 44%.

Molecule `CC(C)n1c(CNC2CCCC2)nc(-c2ccc(Cl)cc2Cl)c1-c1ccc(Cl)cc1` returned an IC50 on Nociceptin receptor [1] of 33 nM.

On to `Cc1nc(CN[C@H]2CC[C@@H](F)C2)c(C(C)C)n1-c1cc(F)cc(F)c1`, for which the Papp in the series on MDR1 (human) came to 34 ×10⁻⁶ cm/s. For the same molecule, the Ratio in [4] worked out at 3.2. Also, the figures for the IC50 (at Nociceptin receptor [1]; in [5]; on Nociceptin receptor [2]) were 8.6 nM, 34000 nM and 4.5 nM, respectively.

With `Cn1c(CNC2CCCC2)nc(-c2ccc(Cl)cc2)c1-c1ccc(Cl)cc1Cl`, the IC50 on Nociceptin receptor [1] came to 850 nM.

In turn, `Clc1ccc(-c2c(-c3ccc(Cl)cc3Cl)nc(CNC3CCCC3)n2C2CC2)cc1` gave an IC50 on Nociceptin receptor [1] of 190 nM.

`Cc1nc(CNC2CCCC2)n(C(C)C)c1-c1ccc(Cl)cc1`: in the series with MDR1 (human), the Papp turned out to be 18.2 ×10⁻⁶ cm/s. Moreover, in [4], the Ratio came out at 1. In addition, the IC50 at Nociceptin receptor [1] was determined as 11 nM; in series [5] it was 3200 nM.

At Nociceptin receptor [1], `Clc1ccc(-c2c(-c3ccc(Cl)cc3Cl)nc(CNC3CCCC3)n2C2CCCCC2)cc1` registered a 50% inhibitory concentration (IC50) greater than 1000 nM. In addition, at Nociceptin receptor [3], the inhibition is 48%.

In turn, `CC(C)Cn1c(CNC2CCCC2)nc(-c2ccc(Cl)cc2Cl)c1-c1ccc(Cl)cc1` showed an IC50 on Nociceptin receptor [1] of 540 nM.

Consider `Cc1c(CNC2CCCC2)cc(-c2ccc(Cl)cc2Cl)n1-c1ccc(Cl)cc1`, for which the IC50 on Nociceptin receptor [1] came to 200 nM.

Consider `Clc1ccc(-c2c(-c3ccc(Cl)cc3Cl)nc(CNC3CCCC3)n2C2CCC2)cc1`, for which, on Nociceptin receptor [1], the IC50 was 530 nM.

Regarding `Clc1ccc(-c2oc(CNC3CCCC3)nc2-c2ccc(Cl)cc2Cl)cc1`, the IC50 on Nociceptin receptor [1] is greater than 1000 nM. This molecule came in with an inhibition on Nociceptin receptor [3] of 28%.

As for `Cc1ccc(-n2c(-c3ncccc3Cl)nc(CNC3CCCC3)c2C(C)C)cn1`, in the series with MDR1 (human), the Papp came out at 25 ×10⁻⁶ cm/s. In [4], the Ratio is on record as 22.9. In addition, the IC50 worked out at 4.7 nM at Nociceptin receptor [1], 9900 nM in series [5] and 9.6 nM on Nociceptin receptor [2].

As for `Cc1ccc(-n2c(-c3ncccc3Cl)nc(CNC3CCCC3)c2C)cn1`, the IC50 on Nociceptin receptor [1] was 26 nM.

Consider `CCn1c(CNC2CCCC2)nc(-c2ccc(Cl)cc2Cl)c1-c1ccc(Cl)cc1`, for which the IC50 at Nociceptin receptor [1] turned out to be 160 nM.

At Nociceptin receptor [1], `FCC(CF)n1c(CNC2CCCC2)nc(-c2ccc(Cl)cc2Cl)c1-c1ccc(Cl)cc1` yielded an IC50 of 96 nM.

`Cc1ccc(-n2c(-c3ncccc3Cl)nc(CN[C@H]3CC[C@@H](F)C3)c2C)cn1`: the Papp with MDR1 (human) is 16.8 ×10⁻⁶ cm/s. Besides, the IC50 is 9.1 nM at Nociceptin receptor [1] and 3.7 nM on Nociceptin receptor [2].

Turning to `Cc1c(CNC2CCCC2)oc(-c2ccc(Cl)cc2Cl)c1-c1ccc(Cl)cc1`, at Nociceptin receptor [1], the IC50 was greater than 1000 nM. The same molecule registered an inhibition at Nociceptin receptor [3] of 25%.

The molecule `Cn1c(CNC2CCCC2)nnc1-c1cc(F)cc(F)c1` displayed an IC50 on Nociceptin receptor [1] greater than 1000 nM. The same molecule gave an inhibition on Nociceptin receptor [3] of 19%.

Turning to `CCc1c(CN[C@H]2CC[C@@H](F)C2)nc(-c2ncccc2Cl)n1-c1ccc(C)nc1`, the half-life in [6] is 30 min. The Papp in the series with MDR1 (human) was found to be 20.6 ×10⁻⁶ cm/s. Besides, in series [4], the Ratio is listed as 19.7. For the same molecule, the IC50 is 3.2 nM on Nociceptin receptor [1], 15000 nM in series [5] and 2.3 nM on Nociceptin receptor [2]. Moreover, in series [7], the bioavailability was determined as 10%. The remaining at 0.5 h, 1 µM in series [8] is 85%; in [9] it was 82%. Moreover, the clearance in [10] amounted to 114 mL/min/kg.

For the molecule `Clc1ccc(-c2nc(CNC3CCCC3)cn2-c2ccc(Cl)cc2Cl)cc1`, the IC50 at Nociceptin receptor [1] was determined as 620 nM.

Regarding `Cc1c(CNC2CCCC2)nc(-c2ccc(Cl)cc2Cl)n1-c1ccc(Cl)cc1`, on Nociceptin receptor [1], the IC50 worked out at 28 nM.

On Nociceptin receptor [1], `CCC(CC)n1c(CNC2CCCC2)nc(-c2ccc(Cl)cc2Cl)c1-c1ccc(Cl)cc1` gave an IC50 of 160 nM.

`Cc1ccc(-n2c(-c3ncccc3Cl)nc(CN[C@H]3CC[C@@H](F)C3)c2C(C)C)cn1`: the Papp in the series with MDR1 (human) is 24.1 ×10⁻⁶ cm/s. Also, the Ratio in series [4] is reported as 21.8. In addition, the results for the IC50 (at Nociceptin receptor [1]; in series [5]; at Nociceptin receptor [2]) were 1.4 nM, 15000 nM and 2.3 nM, respectively.

Molecule `FC(F)(F)Cn1c(CNC2CCCC2)nc(-c2ccc(Cl)cc2Cl)c1-c1ccc(Cl)cc1` returned an IC50 on Nociceptin receptor [1] greater than 1000 nM. The same molecule showed an inhibition on Nociceptin receptor [3] of 32%.

`Cn1c(CNC2CCCC2)nc(-c2ccc(Cl)cc2Cl)c1-c1ccc(Cl)cc1` registered an IC50 at Nociceptin receptor [1] of 520 nM.

As to `FC(F)Cn1c(CNC2CCCC2)nc(-c2ccc(Cl)cc2Cl)c1-c1ccc(Cl)cc1`, the IC50 on Nociceptin receptor [1] is 500 nM.

With `Cc1c(CNC2CCCC2)nnn1-c1ccc(F)c(F)c1`, the IC50 on Nociceptin receptor [1] was greater than 1000 nM. For the same molecule, the inhibition at Nociceptin receptor [3] was found to be 40%.

As for `Clc1ccc(-c2nc(CNC3CCCC3)nn2-c2ccc(Cl)cc2Cl)cc1`, the IC50 at Nociceptin receptor [1] is greater than 1000 nM. Besides, at Nociceptin receptor [3], the inhibition came to 48%.

Regarding `FCCn1c(CNC2CCCC2)nc(-c2ccc(Cl)cc2Cl)c1-c1ccc(Cl)cc1`, the IC50 at Nociceptin receptor [1] is 160 nM.

In general, Papp refers to a coefficient for how fast a substance crosses the barrier. What is called IC50 is the concentration that gives 50% inhibition. In general, inhibition refers to the drop in the measured response relative to a control, in per cent. Read a low inhibition as little suppression. As usually defined, the half-life is how long it takes for the measured level to halve. As usually defined, the bioavailability is dose-corrected exposure relative to a reference, in per cent. Low readings indicate little systemic uptake, high ones much systemic uptake. What is called clearance is a measure of how efficiently the substance is removed, as volume per time. A high value points to a high capacity for elimination.
